Drawing on ChEMBL document CHEMBL1138087, “Synthesis and evaluation of N-aryl pyrrolidinones as novel anti-HIV-1 agents. Part 1” (Bioorg Med Chem Lett, 2006), this text covers EC50, Selectivity ratio and CC50 for eight compounds.

A value given as a limit tells only on which side of the number the result lay.

Experiment [1] has as its system Human immunodeficiency virus 1. The experiment is described as follows: Antiviral activity against HIV1 K103N mutant. The class given is functional, organism-based. The gist of the method:
(§1)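 HEK 293T cells grown in DMEM with 10% FBS and Pen/Strep/Glutamine. Cells seeded at 700 cells/well and cultured 24 h at 37 °C under 5% CO₂. Compounds serially diluted in DMSO were added and incubated 1 h at 37 °C. Cells were then infected with HIV reporter virus at MOI ~1.0 and cultured a further 48 h at 37 °C. Read-out was luciferase activity (Bright-Glo).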

Experiment [2] has as its system Human immunodeficiency virus 1. The experiment is described as follows: Selectivity for wild type HIV1 virus over HIV1 K103N mutant. The class given is functional.
For experiment [3], the system named is Human immunodeficiency virus 1. The experiment is described as follows: Antiviral activity against HIV1 Y181C mutant. The class given is functional, organism-based. The method in brief:
as §1

Experiment [4] has as its system Human immunodeficiency virus 1. The experiment is described as follows: Antiviral activity against wild type HIV1 virus. The class given is functional, organism-based. The gist of the method: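 HEK 293T cells grown in DMEM with 10% FBS and Pen/Strep/Glutamine. Seeded at 700 cells/well, cultured 24 h at 37 °C under 5% CO₂. Serially diluted compound in DMSO added, then 1 h at 37 °C. HIV reporter virus added at MOI about 1.0, cells cultured a further 48 h at 37 °C. Luciferase read-out with Bright-Glo reagent.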

In experiment [5] the test system is Human immunodeficiency virus 1. The experiment can be described thus: Selectivity for wild type HIV1 virus over HIV1 Y181C mutant. The class given is functional.
For the next experiment, the system named is HEK293. The experiment can be described thus: Cytotoxicity against HEK293T cells. The note with it: Homo sapiens. The class given is functional. The method in brief: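 293T cells seeded at 700 cells/well and cultured 24 h at 37 °C under 5% CO₂. Serially diluted compound in DMSO added to uninfected cells, then a further 48 h at 37 °C. Viability read by fluorescence after Alamar Blue (diluted 1:1 in DMEM) and 4 h at room temperature.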

Experiment [6] has as its system Human immunodeficiency virus 1. The experiment can be described thus: Selectivity for wild type HIV1 virus over HIV1 K103N/L100I mutant. In kind it is functional.
Experiment [7] has as its system Human immunodeficiency virus 1. The experiment is described as follows: Antiviral activity against HIV1 K103N/L100I mutant. The class given is functional, organism-based. The gist of the method: as §1
In experiment [8] the test system is Human immunodeficiency virus 1. The experiment is described as follows: Selectivity for wild type HIV1 virus over HIV1 L100I mutant. In kind it is functional.
For experiment [9], the system named is Human immunodeficiency virus 1. The experiment can be described thus: Antiviral activity against HIV1 L100I mutant. In kind it is functional, organism-based. The method in brief:
as §1

Usually EC50 stands for the concentration that produces a half-maximal response. Low readings indicate higher potency in that assay, high ones lower potency in that assay. One may read the CC50 as the concentration that lowers cell viability or growth by half. Read a low CC50 as greater toxicity to the cells. As to `COc1ccc([C@H]2CC(=O)N(c3cccc(NS(=O)(=O)c4cccc(F)c4)c3)C2)cc1OC1CCCC1`, the EC50 in experiment [1] came out at 261 nM; in experiment [3], 684 nM; in experiment [4], 43 nM; in [7] it was 26 nM; in [9], 20 nM. The Selectivity ratio stood at 6 in experiment [2], 16 in experiment [5], 0.6 in experiment [6] and 0.46 in experiment [8]. In the experiment with HEK293, this compound had a CC50 of more than 10000 nM.

With `COc1ccc([C@H]2CC(=O)N(c3cccc(NS(=O)(=O)c4ccccc4Br)c3)C2)cc1OC1CCCC1`, the EC50 turned out to be 292 nM in experiment [1]; 794 nM in experiment [3]; 42 nM in [4]; 22 nM in experiment [7]; 16 nM in [9]. For the same compound, the Selectivity ratio turned out to be 6.9 in experiment [2], 19 in experiment [5], 0.52 in experiment [6] and 0.38 in experiment [8]. Also, in the experiment with HEK293, the CC50 was more than 10000 nM.

For `COc1ccc([C@H]2CC(=O)N(c3cccc(NS(=O)(=O)c4ccccc4Cl)c3)C2)cc1OC1CCCC1`, the EC50 came to 170 nM in [1]; 557 nM in [3]; 42 nM in experiment [4]; 28 nM in experiment [7]; 19 nM in experiment [9]. The Selectivity ratio in [2] is reported as 4; in experiment [5] it was 13; in experiment [6] it was 0.67; in experiment [8], 0.45. Also, the CC50 in the experiment on HEK293 was more than 10000 nM.

Regarding `COc1ccc([C@H]2CC(=O)N(c3cccc(NS(=O)(=O)c4cccc(Cl)c4)c3)C2)cc1OC1CCCC1`, the EC50 in [1] was found to be 689 nM; in experiment [3], 2320 nM; in experiment [4] it was 25 nM; in experiment [7], 56 nM; in experiment [9], 40 nM. Moreover, the Selectivity ratio in experiment [2] is on record as 27; in [5], 93; in [6], 2.2; in experiment [8] it was 1.6. The 50% cytotoxic concentration (CC50) in the experiment with HEK293 is more than 10000 nM.

For the compound `COc1ccc([C@H]2CC(=O)N(c3cccc(NS(=O)(=O)c4c(F)cccc4F)c3)C2)cc1OC1CCCC1`, the EC50 in experiment [1] came out at 451 nM; in experiment [3], 1300 nM; in [4], 48 nM; in experiment [7], 52 nM; in experiment [9] it was 68 nM. The Selectivity ratio in experiment [2] amounted to 9.4; in experiment [5], 27; in experiment [6] it was 1; in experiment [8], 1.4. The compound further showed a CC50 in the experiment with HEK293 of more than 10000 nM.

As for `COc1ccc([C@H]2CC(=O)N(c3cccc(NS(=O)(=O)c4ccccc4F)c3)C2)cc1OC1CCCC1`, the EC50 came out at 269 nM in [1]; 1500 nM in experiment [3]; 64 nM in experiment [4]; 41 nM in experiment [7]; 34 nM in [9]. Also, the Selectivity ratio is recorded as 4.2 in experiment [2], 21 in [5], 0.64 in [6] and 0.53 in experiment [8]. In the experiment on HEK293, this compound returned a CC50 of more than 10000 nM.

In the case of `COc1ccc([C@H]2CC(=O)N(c3cccc(NS(=O)(=O)c4cccc(Br)c4)c3)C2)cc1OC1CCCC1`, the EC50 in [1] was 923 nM; in [3], 2260 nM; in experiment [4], 71 nM; in experiment [7] it was 83 nM; in [9], 53 nM. The Selectivity ratio in [2] is on record as 13; in experiment [5] it was 32; in [6], 1.1; in experiment [8], 0.74. This compound also came in with a CC50 with HEK293 of more than 10000 nM.

`COc1ccc([C@H]2CC(=O)N(c3cccc(NS(=O)(=O)c4cccc(Cl)c4C)c3)C2)cc1OC1CCCC1`: the EC50 turned out to be 162 nM in experiment [1]; 389 nM in [3]; 20 nM in experiment [4]; 10 nM in experiment [7]; 8 nM in experiment [9]. Further, the Selectivity ratio was determined as 8.1 in [2], 19 in [5], 0.5 in [6] and 0.4 in experiment [8]. In the experiment on HEK293, this compound registered a CC50 of more than 10000 nM.
